Results from ChEMBL document CHEMBL1921780, “Novel 3-nitro-1H-1,2,4-triazole-based aliphatic and aromatic amines as anti-chagasic agents” (J Med Chem, 2011).

Tests used:
[1] = Selectivity index, ratio of IC50 for rat L6 cells to IC50 for Trypanosoma cruzi Tulahuen C4; type: toxicity, cell-based; conditions: L6 cells versus Trypanosoma cruzi Tulahuen C4, read-out: Ratio IC50
In short: (§1)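 Selectivity index is the L6 myoblast IC50 divided by the IC50 for each parasite. L. donovani was tested as axenic amastigotes. Both IC50s came from 96-well dose-response screens fitted by linear regression of sigmoidal curves.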

Trypanosoma cruzi [2] = experiment: Ratio of benznidazole IC50 to compound IC50 for Trypanosoma cruzi Tulahuen C4 infected in rat L6 cells after 72 hrs by alamar blue assay; type: functional
[3] = tested on: Trypanosoma brucei rhodesiense; experiment: Antitrypanosomal activity against blood stream form of Trypanosoma brucei rhodesiense STIB 900 […] after 72 hrs by alamar blue assay; type: functional, organism-based; conditions: STIB 900, 72 h
[4] = Dissociation constant, pKa of the compound; type: physicochemical
Trypanosoma cruzi [5] = experiment: Antitrypanosomal activity against amastigotes of Trypanosoma cruzi Tulahuen C4 infected in rat L6 cells after 72 hrs by alamar blue assay; conditions: Tulahuen C4, L6, 72 h
[6] = Selectivity index, ratio of IC50 for rat L6 cells to IC50 for Leishmania donovani MHOM-ET-67/L82; type: toxicity, cell-based; conditions: L6 cells versus Leishmania donovani MHOM-ET-67/L82, read-out: Ratio IC50; in short: as §1
[7] = Selectivity index, ratio of IC50 for rat L6 cells to IC50 for Trypanosoma brucei rhodesiense STIB 900; type: toxicity, cell-based; conditions: L6 cells versus Trypanosoma brucei rhodesiense STIB 900, read-out: Ratio IC50; in short: as §1
L6 = experiment: Cytotoxicity against rat L6 cells after 72 hrs by alamar blue assay; type: cell-based; conditions: L6, 72 h
In short: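 Run in 96-well plates with a compound dose series. T. cruzi was tested as amastigotes inside infected L6 rat skeletal myoblasts. Uninfected L6 cells were used for cytotoxicity. IC50 was obtained by linear regression from sigmoidal dose–inhibition curves.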

Leishmania donovani = experiment: Antileishmanial activity against Leishmania donovani MHOM-ET-67/L82 axenic amastigotes after 72 hrs by alamar blue assay; conditions: MHOM-ET-67/L82, 72 h
[8] = tested on: Trypanosoma brucei brucei; experiment: Antitrypanosomal activity against tetracycline-induced blood-stream Trypanosoma brucei brucei overexpressing type 1 nitroreductase after 3 days by alamar blue assay; type: functional, organism-based; conditions: 72 h
In short: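 Bloodstream-form parasites carrying inducible TbNTR, with expression induced by tetracycline (1 μg/mL). Seeded at 1 × 10^3 per ml with a range of nitrotriazole or nifurtimox concentrations. Incubated 3 days at 37 °C, then Alamar blue added for 16 h. IC50 taken from cell density.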

[9] = tested on: Trypanosoma brucei brucei; experiment: Antitrypanosomal activity against blood-stream Trypanosoma brucei brucei expressing type 1 nitroreductase after 3 days by alamar blue assay in absence of tetracycline; type: functional, organism-based; conditions: 72 h
In short: (§2)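 Bloodstream-form parasites seeded at 1 × 10^3 per ml in growth medium with a range of nitrotriazole or nifurtimox concentrations, no tetracycline. Incubated 3 days at 37 °C, then Alamar blue added for a further 16 h. IC50 taken from culture cell density.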

[10] = tested on: Trypanosoma brucei brucei; experiment: Ratio of IC50 for blood-stream Trypanosoma brucei brucei expressing type 1 nitroreductase in the absence of tetracycline to IC50 for tetracycline-induced blood-stream Trypanosoma brucei brucei overexpressing type 1 nitroreductase; type: functional
In short: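 Each culture seeded at 1 × 10^3 per ml, given compound for 3 days at 37 °C, then Alamar blue added for 16 h. IC50 taken from cell density, and the ratio is uninduced over induced.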

[11] = tested on: Trypanosoma brucei brucei; experiment: Antitrypanosomal activity against blood-stream Trypanosoma brucei brucei after 3 days by alamar blue assay; type: functional, organism-based; conditions: 72 h; in short: as §2

Compound	selectivity ratio [1]	Ratio IC50 (Trypanosoma cruzi [2])	IC50 [3] [nM]	pKa [4]	IC50 (Trypanosoma cruzi [5]) [nM]	selectivity ratio [6]	selectivity ratio [7]	IC50 (L6) [nM]	IC50 (Leishmania donovani) [nM]	IC50 [8] [nM]	IC50 [9] [nM]	Ratio IC50 [10]	IC50 [11] [nM]
Cl.O=[N+]([O-])c1ncn(CCCNc2c3ccccc3nc3ccccc23)n1	147	9.6	611	9.2	140	1	34	20500	35400				
COc1ccc2nc3cc(Cl)ccc3c(NCCCCn3cnc([N+](=O)[O-])n3)c2c1	66		134	8.84	151	1	74	9940	10200				
CC1CS(=O)(=O)CCN1/N=C/c1ccc([N+](=O)[O-])o1 (stereo unspecified) [NIFURTIMOX]										130	1710	13	
Cl.O=[N+]([O-])c1ncn(CCCN(Cc2ccc(C(F)(F)F)cc2)Cc2ccc(C(F)(F)F)cc2)n1	634	9.3	271	8.79	145	264	339	91900	348	100	200	2	210
Cl.O=[N+]([O-])c1ncn(CCCN(Cc2ccc3cc(Br)ccc3n2)Cc2ccc3cc(Br)ccc3n2)n1	144	4.2	463	6.87	320	5	99	46000	9330				
Cl.O=[N+]([O-])c1ncn(CCCNc2ccnc3cccnc23)n1	129	1.3	2220	6.81	1030	1	60	133000	182000				> 10000
Cl.O=[N+]([O-])c1ncn(CCCN(Cc2ccc3ccc(Cl)cc3n2)Cc2ccc3ccc(Cl)cc3n2)n1	200	3.8	917	6.87	358	7	78	71600	9580				
Cl.O=[N+]([O-])c1ncn(CCCCNc2nc(-c3ccccc3)nc3ccccc23)n1	44	0.8	562	5.06	1740	9	137	77000	8690				
Cl.O=[N+]([O-])c1ncn(CCCCNc2ccnc3cc(C(F)(F)F)ccc23)n1	373	4.4	117	7.53	305	1	973	114000	137000				
Cl.O=[N+]([O-])c1nccn1CCCNc1nc(-c2ccccc2)nc2ccccc12	45	0.7	3920	5.06	1970	9	22	87800	10100	950	7580	8	7470
Cl.O=[N+]([O-])c1ncn(CCCCNc2ccnc3cccnc23)n1	208	2.9	435	6.81	460		220	95800	> 276000				
Cl.O=[N+]([O-])c1ncn(CCCNCc2ccc3ccc(Cl)cc3n2)n1	460	4.3	1050	8.76	311	2	136	143000	63800				
Cl.Cl.O=[N+]([O-])c1ncn(CCCCN2CCN(Cc3ccc(C(F)(F)F)cc3)CC2)n1	287	3.3	1200	8.52	412	3	99	118000	44400				> 10000
Cl.Cl.O=[N+]([O-])c1ncn(CCCN2CCN(Cc3ccc(C(F)(F)F)cc3)CC2)n1	> 562	4	1380	8.33	340	> 3	> 140	> 191000	58200				> 10000
Cl.Cl.O=[N+]([O-])c1ncn(CCCN2CCN(c3ccc(C(F)(F)F)cc3)CC2)n1	1320	33.8	5330	7.85	40	2	10	52800	25900	210	2630	13	2300
Cl.O=[N+]([O-])c1ncn(CCCNCc2ccc(C(F)(F)F)cc2)n1	383	4.2	3610	9.65	320	1	34	122000	159000				
Cl.O=[N+]([O-])c1ncn(CCCCNc2ccnc3cc(Cl)ccc23)n1	976	9.6	193	7.31	140	2	708	137000	64500	100	440	4	170
Cc1nc(C(F)(F)F)nc(NCCCn2ccnc2[N+](=O)[O-])c1C	> 55		15200		4280	> 12	> 16	> 236000	20000				
